According to ChEMBL document CHEMBL1126776, “Antihyperglycemic activity of novel naphthalenyl 3H-1,2,3,5-oxathiadiazole 2-oxides” (1993):
Several values for one entry are separate records, joined by “and”; a condition that tells them apart may be missing. Equal values may be shown once.

What was measured:
[1] = test system: Mus musculus; assay: Percentage change in plasma glucose after 4 days of treatment in db/db mouse at 5 mg/kg (po) in a postprandial assay
[2] = test system: Mus musculus; assay: Percentage change in plasma glucose after 4 days of treatment in db/db mouse at 1 mg/kg (po) in a postprandial assay; assay type: functional
In short: (§1)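 Male db/db (C57BL/KsJ) mice; postprandial assay after 4 days of oral dosing. Result is % change in plasma glucose relative to the vehicle-treated group. Values are mean ± SE with 4–6 mice per group; p < 0.05 flagged.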

[3] = test system: Mus musculus; assay: Percentage change in plasma glucose after 4 days of treatment in db/db mouse at 5 mg/kg (po) in a postprandial assay; assay type: functional
In short: as §1

[4] = test system: Mus musculus; assay: Percentage change in plasma glucose after 4 days of treatment in db/db mouse at 20 mg/kg (po) in a postprandial assay; assay type: functional
In short: as §1

[5] = test system: Mus musculus; assay: Percentage change in plasma glucose after 4 days of treatment in db/db mouse at 100 mg/kg (po) in a postprandial assay; assay type: functional
In short: as §1

[6] = test system: Mus musculus; assay: Plasma glucose after treatment in obese ob/ob mice at 200 mg/kg (po); assay type: functional
In short: (§2)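 Female obese ob/ob (C57BL/6J) mice, 3-5 months old, fed ad libitum. Oral gavage once daily for 10 days, vehicle 0.2 mL 2% Tween 80/saline (w/v). Decapitated 4 h after the last dose; blood assayed for glucose. Mean ± SEM; p < 0.05 versus vehicle.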

[7] = test system: Mus musculus; assay: Plasma glucose after treatment in obese ob/ob mice at 50 mg/kg (po); assay type: functional
In short: as §2

[8] = test system: Mus musculus; assay: Percentage change in plasma glucose after 4 days of treatment in db/db mouse at 1 mg/kg (po) in a postprandial assay
[9] = test system: Mus musculus; assay: Plasma glucose after treatment in obese ob/ob mice at 5 mg/kg (po); assay type: functional
In short: as §2

[10] = test system: Rattus norvegicus; assay: Change in plasma glucose levels of streptozocin-diabetic rats wtih type I diabetes at dose of 25 mg/kg, po; assay type: functional
In short: (§3)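 Male Sprague-Dawley rats made diabetic with streptozocin (100 mg/kg, ip). Drug or vehicle given orally once daily for 3 weeks. Tail-tip blood taken 90 min after the last dose and assayed for plasma glucose. Mean ± SE, n = 9-12 per group.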

[11] = test system: Rattus norvegicus; assay: Volume of water consumed by the rat at a dose of 25 mg/kg; assay type: functional
In short: (§4)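 Male Sprague-Dawley rats (nondiabetic), dosed daily by mouth for 11 days. Urine collected over 24 h and assayed for glucose; urine volume, water intake and food intake also measured. Values are mean ± SE, n = 6 per group.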

[12] = test system: Rattus norvegicus; assay: Volume of urine collected after treatment in nondiabetic rats at the dose of 25 mg/kg; assay type: functional
In short: as §4

[13] = test system: Rattus norvegicus; assay: Amount of food consumed by the rat at a dose of 10 mg/kg; assay type: functional
In short: as §4

[14] = test system: Mus musculus; assay: Plasma glucose after treatment in obese ob/ob mice at 20 mg/kg (po); assay type: functional
In short: as §2

[15] = test system: Rattus norvegicus; assay: Change in urinary glucose excretion of nondiabetic rats at the dose of 25 mg/kg; assay type: functional, Urine
[16] = test system: Rattus norvegicus; assay: Volume of urine collected after treatment in nondiabetic rats at the dose of 10 mg/kg; assay type: functional
In short: as §4

[17] = test system: Rattus norvegicus; assay: Volume of urine collected after treatment in nondiabetic rats at the dose of 5 mg/kg; assay type: functional
In short: as §4

[18] = test system: Rattus norvegicus; assay: Amount of food consumed by the rat at a dose of 5 mg/kg; assay type: functional
In short: as §4

[19] = test system: Rattus norvegicus; assay: Change in plasma glucose levels of streptozocin-diabetic rats wtih type I diabetes at dose of 5 mg/kg, po; assay type: functional
In short: as §3

[20] = test system: Rattus norvegicus; assay: Plasma glucose levels of nondiabetic rats after 2 hour of drug administration (25 mg/Kg, po); assay type: functional
In short: (§5)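 Single oral dose to male Sprague-Dawley nondiabetic rats. Tail-tip blood sampled before dosing and at 1, 2 and 4 h after dosing for plasma glucose. Mean ± SE, n = 5 per group; compared with the respective vehicle group.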

[21] = test system: Rattus norvegicus; assay: Plasma glucose levels of nondiabetic rats after 1 hour of drug administration (25 mg/Kg, po); assay type: functional
In short: as §5

[22] = test system: Rattus norvegicus; assay: Amount of food consumed by the rat at a dose of 25 mg/kg; assay type: functional
In short: as §4

[23] = test system: Rattus norvegicus; assay: Plasma glucose levels of nondiabetic rats after 0 hour of drug administration (25 mg/Kg, po); assay type: functional
In short: as §5

[24] = test system: Rattus norvegicus; assay: Volume of water consumed by the rat at a dose of 5 mg/kg; assay type: functional
In short: as §4

[25] = test system: Rattus norvegicus; assay: Volume of water consumed by the rat at a dose of 10 mg/kg; assay type: functional
In short: as §4

[26] = test system: Rattus norvegicus; assay: Plasma glucose levels of nondiabetic rats after 4 hour of drug administration (25 mg/Kg, po); assay type: functional
In short: as §5

[27] = dose 5 mg/kg, in the assay text read “5 mg/kg” for “100 mg/kg”

Structure (SMILES): O=S1NC(Cc2ccc3cc(F)ccc3c2Cl)=NO1 (centres undefined)
- Change [1]: <-15%

Structure (SMILES): O=S1NC(Cc2ccc3cc(Br)ccc3c2)=NO1 (centres undefined)
- Change [2]: <-15%
- Change [3]: -25%

Structure (SMILES): CC(CC1=NOS(=O)N1)c1ccc2ccccc2c1 (centres undefined)
- Change [4]: -27%

Structure (SMILES): O=S1NC(Cc2ccc3cccc(Cl)c3c2)=NO1 (centres undefined)
- Change [2]: <-15%
- Change [5, 27]: -55%

Structure (SMILES): O=S1NC(CCc2ccc3ccccc3c2)=NO1 (centres undefined)
- Change [4]: -38%

Structure (SMILES): C=Cc1cccc2cc(CC3=NOS(=O)N3)ccc12 (centres undefined)
- Change [3]: -17%

Structure (SMILES): Cc1cccc2cc(CC3=NOS(=O)N3)ccc12 (centres undefined)
- Change [2]: <-15%
- Change [5, 27]: -37%

Structure (SMILES): Cc1cc2ccccc2c(C)c1CC1=NOS(=O)N1 (centres undefined)
- Change [2]: <-15%
- Change [3]: -45%

Structure (SMILES): Cc1cc2ccccc2cc1CC1=NOS(=O)N1 (centres undefined)
- Change ([5]; dose 100 mg/kg): -36% and -20%

Structure (SMILES): O=S1NC(Cc2cc3ccccc3cc2Cl)=NO1 (centres undefined)
- Change [2]: <-15%
- Change [5, 27]: -44%

Structure (SMILES): CSc1ccc(Br)c2ccc(CC3=NOS(=O)N3)cc12 (centres undefined)
- Change [2]: <-15%
- Change [3]: -19%

Structure (SMILES): COc1c(CC2=NOS(=O)N2)ccc2ccccc12 (centres undefined)
- Change [2]: <-15%
- Change [3]: -43%

Structure (SMILES): O=S1NC(Cc2ccc3c(Br)cccc3c2)=NO1 (centres undefined)
- Change ([5]; dose 100 mg/kg): -47% and -35%

Structure (SMILES): O=S1NC(C(Cc2ccccc2)c2ccc3ccccc3c2)=NO1 (centres undefined)
- Change [4]: <-15%

Structure (SMILES): O=S1NC(CSc2ccc3ccccc3c2)=NO1 (centres undefined)
- Change [4]: -40%

Structure (SMILES): O=S1NC(Cc2ccc3ccccc3c2F)=NO1 (centres undefined)
- Change [2]: <-15%
- Change [5, 27]: -39%

Structure (SMILES): CC(C1=NOS(=O)N1)c1ccc2ccccc2c1 (centres undefined)
- Change [4]: -49%

Structure (SMILES): COc1ccc2cc(CC3=NOS(=O)N3)ccc2c1 (centres undefined)
- Change [4]: <-15%

Structure (SMILES): O=S1NC(Cc2ccc3cccc(Br)c3c2)=NO1 (centres undefined)
- Change ([5]; dose 100 mg/kg): -59% and -48%

Structure (SMILES): COc1c(CC2=NOS(=O)N2)cc(Cl)c2ccccc12 (centres undefined)
- Change [2]: -17%
- Change [3]: -31%

Structure (SMILES): CN(C)C(=N)NC(=N)N [METFORMIN]
- Glucose level [6]: 208 mg/dL
- Glucose level [7]: 253 mg/dL

Structure (SMILES): Cc1c(CC2=NOS(=O)N2)ccc2ccccc12 (centres undefined)
- Change ([5]; dose 100 mg/kg): -36% and -20%

Structure (SMILES): CCc1cccc2cc(CC3=NOS(=O)N3)ccc12 (centres undefined)
- Change [2]: <-15%
- Change [5, 27]: -23%

Structure (SMILES): COc1cc2ccccc2cc1CC1=NOS(=O)N1 (centres undefined)
- Change [8]: -16%

Structure (SMILES): O=S1NC(Cc2ccc3c(Cl)cccc3c2)=NO1 (centres undefined)
- Glucose level [9]: 223 mg/dL
- Glucose level [10]: 255 mg/dL
- Consumption [11]: 59 mL/day
- urine volume [12]: 37 mL/day
- Consumption [13]: 25 g/day
- Glucose level [14]: 199 mg/dL
- Glucose level [15]: 5.7 g dl-1 and 2.1 g day-1
- urine volume [16]: 23 mL/day
- Change ([5]; dose 100 mg/kg): -44% and -21%
- urine volume [17]: 29 mL/day
- Consumption [18]: 25 g/day
- Glucose level [19]: 329 mg/dL
- Glucose level [20]: 122 mg/dL
- Glucose level [21]: 120 mg/dL
- Consumption [22]: 25 g/day
- Glucose level [23]: 111 mg/dL
- Consumption [24]: 49 mL/day
- Consumption [25]: 45 mL/day
- Glucose level [26]: 118 mg/dL

Structure (SMILES): O=S1NC(Cc2cc(Br)c3ccccc3c2)=NO1 (centres undefined)
- Change [2]: <-15%
- Change [3]: -21%

Structure (SMILES): O=S1NC(Cc2ccc3ccc(Cl)cc3c2)=NO1 (centres undefined)
- Change [3]: <-15%

Structure (SMILES): COc1cccc2cc(CC3=NOS(=O)N3)ccc12 (centres undefined)
- Change [8]: <-15%
- Change [1]: <-15%

Structure (SMILES): O=S1NC(Cc2ccc3ccccc3c2)=NO1 (centres undefined)
- Change [4]: -37%
- Change [3]: <-15%

Structure (SMILES): O=S1NC(Cc2ccc3cc(F)ccc3c2Br)=NO1 (centres undefined)
- Change [3]: -16%

Structure (SMILES): O=S1NC(CCCc2ccc3ccccc3c2)=NO1 (centres undefined)
- Change [4]: <-15%

Structure (SMILES): Cc1cc2ccccc2c(Br)c1CC1=NOS(=O)N1 (centres undefined)
- Change [2]: <-15%
- Change [3]: -34%

Structure (SMILES): O=S1NC(COc2ccc3ccccc3c2)=NO1 (centres undefined)
- Change [4]: <-15%

Structure (SMILES): O=S1NC(/C=C/c2ccc3ccccc3c2)=NO1 (centres undefined)
- Change [4]: <-15%

Structure (SMILES): CC(C)(C1=NOS(=O)N1)c1ccc2ccccc2c1 (centres undefined)
- Change [4]: <-15%

Structure (SMILES): O=S1NC(Cc2ccc3ccccc3c2Cl)=NO1 (centres undefined)
- Change [2]: <-15%
- Change [5, 27]: -27%

Structure (SMILES): COC(CC1=NOS(=O)N1)c1ccc2ccccc2c1 (centres undefined)
- Change [4]: <-15%

Structure (SMILES): COc1ccc(Br)c2cc(CC3=NOS(=O)N3)ccc12 (centres undefined)
- Change [2]: <-15%

Structure (SMILES): O=S1NC(Cc2ccc3ccc(Br)cc3c2)=NO1 (centres undefined)
- Change [3]: <-15%

Structure (SMILES): CC1(COc2ccc(CC3SC(=O)NC3=O)cc2)CCCCC1 (centres undefined) [CIGLITAZONE]
- Glucose level [14]: 189 mg/dL

Structure (SMILES): C#Cc1cccc2cc(CC3=NOS(=O)N3)ccc12 (centres undefined)
- Change [2]: -19%
- Change [5, 27]: -45%

Structure (SMILES): O=S1NC(Cc2cc3ccccc3cc2C(F)(F)F)=NO1 (centres undefined)
- Change [2]: <-15%
- Change [5, 27]: -30%

Structure (SMILES): O=S1NC(CCCCc2ccc3ccccc3c2)=NO1 (centres undefined)
- Change ([5]; dose 100 mg/kg): -28%

Structure (SMILES): O=S1NC(Cc2cc3ccccc3cc2Br)=NO1 (centres undefined)
- Change [2]: <-15%
- Change [3]: -28%

Structure (SMILES): O=S1NC(Cc2ccc3c(C(F)(F)F)cccc3c2)=NO1 (centres undefined)
- Change [2]: <-15%
- Change [5, 27]: -30%

Structure (SMILES): CCc1c(CC2=NOS(=O)N2)ccc2ccccc12 (centres undefined)
- Change [2]: <-15%
- Change ([5]; dose 5 mg/kg, in the assay text read “at 5 mg/kg” for “at 100 mg/kg”): -24%

Structure (SMILES): Cc1ccc2ccc(CC3=NOS(=O)N3)cc2c1Br (centres undefined)
- Change [3]: -21%

Structure (SMILES): O=S1NC(Cc2ccc3ccccc3c2Br)=NO1 (centres undefined)
- Change ([5]; dose 100 mg/kg): -40% and -21%

Structure (SMILES): N#Cc1cccc2ccc(CC3=NOS(=O)N3)cc12 (centres undefined)
- Change [2]: <-15%
- Change [3]: <-15%

Structure (SMILES): COc1ccc2ccc(CC3=NOS(=O)N3)cc2c1 (centres undefined)
- Change [3]: -19%

Structure (SMILES): Cc1ccc2ccc(CC3=NOS(=O)N3)cc2c1 (centres undefined)
- Change [4]: -36%

Structure (SMILES): CSc1cccc2cc(CC3=NOS(=O)N3)ccc12 (centres undefined)
- Change [3]: <-15%

Structure (SMILES): O=S1NC(c2ccc3ccccc3c2)=NO1 (centres undefined)
- Change [4]: <-15%

Structure (SMILES): COc1ccc(Cl)cc1C(=O)NCCc1ccc(S(=O)(=O)NC(=O)NC2CCCCC2)cc1 [GLYBURIDE]
- Glucose level [9]: 297 mg/dL
- Glucose level [14]: 311 mg/dL
- Glucose level [20]: 51 mg/dL
- Glucose level [21]: 71 mg/dL
- Glucose level [23]: 110 mg/dL
- Glucose level [26]: 55 mg/dL
